Measurements as given in ChEMBL document CHEMBL4261487, “Small structural changes of the imidazopyridine diacylglycerol acyltransferase 2 (DGAT2) inhibitors produce an improved safety profile” (Medchemcomm, 2017).
Blank lines part the entries; values can stand above or below the molecule they belong to.

Assays:
[1] = Oral bioavailability in beagle dog at 5 mg/kg; assay type: ADME, organism-based, Canis lupus familiaris; settings: in vivo
[2] = Fraction unbound in dog plasma; assay type: ADME, cell-free, Canis lupus familiaris
Canis familiaris [3] = experiment: In vivo inhibition of DGAT2 in beagle dog assessed as coverage of in vitro IC50 for dog DGAT2 at 10 mg/kg, po qd administered for 1 month; assay type: functional, Canis lupus familiaris; parameters: scale not given: the % may be the effect or the level left
In short: (§1)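 Beagle dogs, once-daily oral dosing for 14 days or 1 month; systemic exposure with sexes combined; coverage is the average % above dog DGAT2 IC50 at steady state over the 24 h dosing interval.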

CYP3A4 = CYP3A4 (Homo sapiens, UniProt P08684); experiment: Drug metabolism in human liver microsomes assessed as CYP3A4-mediated oxidative metabolism by measuring clearance rate; assay type: ADME; settings: liver microsomes, read-out: CLH
[4] = Volume of distribution at steady state in beagle dog at 1 mg/kg, iv; assay type: ADME, organism-based, Canis lupus familiaris; settings: in vivo, read-out: Vdss
In short: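 Male Beagle dogs, single iv dose, crystalline form of compound; value is the mean of two experiments.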

[5] = Ratio of Cmax in beagle dog at 3 mg/kg, po qd administered for 1 month to IC50 for in vitro inhibition of dog DGAT2; assay type: organism-based, Canis lupus familiaris; settings: in vivo
In short: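 One-month toxicity study in Beagle dogs with N = 2/sex/dose. Plasma exposure at each dose level was referenced to the dog DGAT2 enzymatic IC50, reported as the geometric mean of at least three replicates.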

Canis familiaris [6] = experiment: Unbound Cmax in beagle dog at 10 mg/kg, po qd administered for 1 month; assay type: ADME, organism-based, Canis lupus familiaris; settings: in vivo
In short: (§2)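 Beagle dogs were dosed orally once daily in a 14-day exploratory study or 1-month toxicity studies. Steady-state systemic exposure over the 24 h dosing interval is reported as the mean of male and female values combined.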

[7] = Apparent intrinsic clearance in rat hepatocytes assessed per million cells; assay type: ADME, cell-based, Hepatocyte
UGT = experiment: Drug metabolism in human liver microsomes assessed as UGT-mediated glucuronidation by measuring clearance rate; assay type: ADME; settings: liver microsomes, read-out: CLH
Canis familiaris [8] = experiment: Unbound Cmax in telemetered beagle dog at 25 mg/kg administered via oral gavage measured over 24 hrs; assay type: ADME, organism-based, Canis lupus familiaris; settings: in vivo
In short: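 Telemetered Beagle dogs given oral doses, with blood pressure and heart rate monitored after dosing alongside plasma exposure.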

Canis familiaris [9] = experiment: Unbound AUC in beagle dog at 10 mg/kg, po qd administered for 1 month; assay type: ADME, organism-based, Canis lupus familiaris; settings: in vivo; in short: as §2
[10] = molecular target: T1, Diacylglycerol O-acyltransferase 2 (Rattus norvegicus, UniProt Q5FVP8); experiment: Inhibition of rat DGAT2
T1 sequence (Q5FVP8 whole entry): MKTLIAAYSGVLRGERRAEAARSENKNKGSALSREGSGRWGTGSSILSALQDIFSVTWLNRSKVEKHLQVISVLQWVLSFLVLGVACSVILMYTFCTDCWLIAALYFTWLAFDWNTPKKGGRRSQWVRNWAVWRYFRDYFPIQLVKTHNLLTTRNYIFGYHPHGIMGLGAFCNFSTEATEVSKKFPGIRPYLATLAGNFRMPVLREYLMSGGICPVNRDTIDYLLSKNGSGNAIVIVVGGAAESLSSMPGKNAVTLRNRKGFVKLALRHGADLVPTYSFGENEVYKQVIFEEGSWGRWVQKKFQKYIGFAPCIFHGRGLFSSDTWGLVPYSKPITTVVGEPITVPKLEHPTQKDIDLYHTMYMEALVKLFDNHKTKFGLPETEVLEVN

Canis familiaris [11] = experiment: Toxicity in po dosed telemetered beagle dog assessed as increase in heart rate measured over 24 hrs; assay type: organism-based, Canis lupus familiaris; settings: in vivo
Rattus norvegicus [12] = experiment: Unbound Cmax in Wistar Han IGS rat at 500 mg/kg, po qd administered for 14 days; assay type: ADME, organism-based; settings: in vivo, 336 h
In short: (§3)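 Wistar Han rats were dosed orally once daily for 14 days (exploratory, 5/sex/dose) or 1 month (toxicity, 10/sex/dose). Toxicokinetic satellite animals (3–4/sex/dose) were used, and steady-state systemic exposure is given as the mean of male and female values combined.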

Canis familiaris [13] = experiment: Toxicity in beagle dog assessed as decrease in body weight at 150 mg/kg, po qd administered for 10 days; assay type: organism-based, Canis lupus familiaris; settings: in vivo, 240 h
Canis familiaris [14] = experiment: Unbound AUC in beagle dog at 75 mg/kg, po qd administered for 14 days; assay type: ADME, organism-based, Canis lupus familiaris; settings: in vivo, 336 h; in short: as §2
Canis familiaris [15] = experiment: Toxicity in beagle dog assessed as prolongation of QTc interval at 100 to 150 mg/kg, po qd administered for 25 days; assay type: organism-based, Canis lupus familiaris; settings: in vivo, 600 h
Rattus norvegicus [16] = experiment: Unbound Cmax in Wistar Han IGS rat at 100 mg/kg, po qd administered for 14 days; assay type: ADME, organism-based; settings: in vivo, 336 h; in short: as §3
Canis familiaris [17] = experiment: Toxicity in telemetered beagle dog assessed as increase in systolic pressure at 25 mg/kg administered via oral gavage measured over 24 hrs; assay type: organism-based, Canis lupus familiaris; settings: in vivo
Canis familiaris [18] = experiment: Unbound Cmax in beagle dog at 100 to 150 mg/kg, po qd administered for 1 month; assay type: ADME, organism-based, Canis lupus familiaris; settings: in vivo; in short: as §2
Canis familiaris [19] = experiment: Toxicity in telemetered beagle dog assessed as multiple bouts of emesis at 75 mg/kg administered via oral gavage measured within 4 hrs of dosing; assay type: organism-based, Canis lupus familiaris; settings: in vivo
Canis familiaris [20] = experiment: Toxicity in telemetered beagle dog assessed as increase in heart rate at 25 mg/kg administered via oral gavage measured over 24 hrs; assay type: organism-based, Canis lupus familiaris; settings: in vivo
Canis familiaris [21] = experiment: Toxicity in beagle dog assessed as decrease in food consumption at 150 mg/kg, po qd administered for 10 days; assay type: organism-based, Canis lupus familiaris; settings: in vivo, 240 h
Canis familiaris [22] = experiment: Toxicity in telemetered beagle dog assessed as increase in heart rate at 10 mg/kg administered via oral gavage measured over 24 hrs; assay type: organism-based, Canis lupus familiaris; settings: in vivo
Rattus norvegicus [23] = experiment: Unbound AUC in Wistar Han IGS rat at 500 mg/kg, po qd administered for 14 days; assay type: ADME, organism-based; settings: in vivo, 336 h; in short: as §3
Canis familiaris [24] = experiment: Toxicity in beagle dog assessed as renal tubular degeneration at 300 mg/kg, po qd administered for 14 days; assay type: organism-based, Canis lupus familiaris; settings: in vivo, 336 h
Canis familiaris [25] = experiment: Unbound Cmax in beagle dog […] at 300 mg/kg, po qd administered for 14 days; assay type: ADME, organism-based, Canis lupus familiaris; settings: in vivo, 336 h
In short: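 Exploratory 14-day dog toxicity study with daily oral dosing. Toxicokinetic exposure is reported as the mean with male and female systemic values combined.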

Canis familiaris [26] = experiment: Unbound AUC in beagle dog at 100 to 150 mg/kg, po qd administered for 1 month; assay type: ADME, organism-based, Canis lupus familiaris; settings: in vivo; in short: as §2
Canis familiaris [27] = experiment: Toxicity in telemetered beagle dog assessed as increase in systolic blood pressure at 20 mg/kg, iv administered as single bolus dose over 2 mins; assay type: organism-based, Canis lupus familiaris; settings: in vivo
Rattus norvegicus [28] = experiment: In vivo inhibition of DGAT2 in Wistar Han IGS rat assessed as coverage of in vitro IC50 for rat DGAT2 at 10 mg/kg, po qd administered for 14 days; assay type: functional; parameters: scale not given: the % may be the effect or the level left
In short: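 Wistar Han rats, once-daily oral dosing for 14 days (exploratory, 5/sex/dose) or 1 month (10/sex/dose); toxicokinetics in 3–4/sex/dose with sexes combined; coverage is the average % above rat DGAT2 IC50 at steady state over the 24 h dosing interval.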

Canis familiaris [29] = experiment: Unbound AUC in beagle dog at 5 mg/kg, po qd administered for 1 month; assay type: ADME, organism-based, Canis lupus familiaris; settings: in vivo; in short: as §2
Rattus norvegicus [30] = experiment: Unbound Cmax in Wistar Han IGS rat at 300 mg/kg, po qd administered for 1 month; assay type: ADME, organism-based; settings: in vivo; in short: as §3
Canis familiaris [31] = experiment: In vivo inhibition of DGAT2 in beagle dog assessed as coverage of in vitro IC50 for dog DGAT2 at 2 mg/kg, po qd administered for 1 month; assay type: functional, Canis lupus familiaris; parameters: scale not given: the % may be the effect or the level left; in short: as §1
Canis familiaris [32] = experiment: Toxicity in beagle dog assessed as decrease in food consumption at 100 mg/kg, po qd administered starting on day 11 post 150 mg/kg dosing period and continuing for 20 days; assay type: organism-based, Canis lupus familiaris; settings: in vivo, 480 h

Chain of CYP3A4 (P08684 whole entry): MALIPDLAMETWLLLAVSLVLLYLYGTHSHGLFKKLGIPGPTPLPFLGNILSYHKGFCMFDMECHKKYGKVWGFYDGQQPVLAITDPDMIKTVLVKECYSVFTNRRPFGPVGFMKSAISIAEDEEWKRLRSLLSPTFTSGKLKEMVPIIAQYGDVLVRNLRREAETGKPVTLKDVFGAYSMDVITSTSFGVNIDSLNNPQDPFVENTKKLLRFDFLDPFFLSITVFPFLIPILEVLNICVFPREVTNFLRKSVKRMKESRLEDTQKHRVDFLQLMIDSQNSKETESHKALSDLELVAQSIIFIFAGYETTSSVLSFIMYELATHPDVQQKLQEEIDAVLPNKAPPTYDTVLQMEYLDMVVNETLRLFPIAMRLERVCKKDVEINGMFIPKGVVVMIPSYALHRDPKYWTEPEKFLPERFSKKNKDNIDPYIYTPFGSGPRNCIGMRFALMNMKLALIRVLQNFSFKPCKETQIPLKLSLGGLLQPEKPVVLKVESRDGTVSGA

bioavailability [1]: 75%
fraction unbound [2]: 0.12
microsomal CLint (CYP3A4): 27.5 µL/min/mg
Vd [4]: 0.54 L/kg
Ratio [5]: 11
fCmax (Canis familiaris [6]): 1270 nM
CLH(app) [7]: 12.7 µL/min
microsomal CLint (UGT): 10.8 µL/min/mg
fAUC (Canis familiaris [9]): 2680 ng·h/mL
IC50 [10]: 155 nM
Compound: C[C@@H](c1nc2ccc(N3CCC[C@@H](C(=O)N4CCCC4)C3)nc2[nH]1)n1cc(Cl)cn1
Activity (Canis familiaris [3]): 86%
fCmax (Canis familiaris [8]): 2.14 µM

Compound: CS(=O)(=O)O.O=C([C@@H]1CCCN(c2ccc3nc(C4(n5cc(Cl)cn5)CC4)[nH]c3n2)C1)N1CCCC1
Activity (Canis familiaris [11]): Dose-dependent effect
fCmax (Rattus norvegicus [12]): 18.8 µM
Activity (Canis familiaris [13]): Toxic
Activity (Canis familiaris [3]): 97%
fAUC (Canis familiaris [14]): 24800 ng·h/mL
Activity (Canis familiaris [15]): Toxic
fCmax (Rattus norvegicus [16]): 4.65 µM
microsomal CLint (CYP3A4): 23.7 µL/min/mg
Activity (Canis familiaris [17]): 5 mmHg
fCmax (Canis familiaris [18]): 16.3 µM
Activity (Canis familiaris [19]): Toxic
Activity (Canis familiaris [20]): 6 to 20 bpm
Activity (Canis familiaris [21]): Toxic
Activity (Canis familiaris [22]): 4 to 10 bpm
fCmax (Canis familiaris [6]): 2030 nM
fAUC (Rattus norvegicus [23]): 88300 ng·h/mL
microsomal CLint (UGT): < 1.9 µL/min/mg
Activity (Canis familiaris [24]): Toxic
fCmax (Canis familiaris [25]): 15.3 µM
fAUC (Canis familiaris [26]): 92600 ng·h/mL
fCmax (Canis familiaris [8]): 4.06 µM
Activity (Canis familiaris [27]): Non-Toxic
fAUC (Canis familiaris [9]): 5280 ng·h/mL
Activity (Rattus norvegicus [28]): 75%
fAUC (Canis familiaris [29]): 1120 ng·h/mL
fCmax (Rattus norvegicus [30]): 13.9 µM
Activity (Canis familiaris [31]): 60%
Activity (Canis familiaris [32]): Non-Toxic
